# Results reported in publication PMC7935732 (Targeted Oncology, 2021).
# “Also recorded” adds a separate entry of the source. Marks after values point to notes of the source that are not given here.
# Assays:
# [1] = system: advanced and/or metastatic cancers; assay: Antitumor activity; assay type: in vivo, human
# [2] = system: breast cancer; details: larger population, including MONARCH plus; cited from earlier work
# [3] = Plasma pharmacokinetics, LC-MS/MS, non-compartmental analysis; assay type: in vivo, human; details: for CL/F / RAUC (accumulation ratio for AUC0–12): abemaciclib, geometric mean (% CV); for half-life / Cmax / AUC(0-inf) / AUC(0-t) / Vd/F: human, plasma; for Cmax: Mean abemaciclib Cmax
# Summary of the method: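 Oral test compound, 150 or 200 mg. Plasma was sampled at 1–72 h after a single dose (Cycle 1 Day 1) and at 1–24 h after twice-daily dosing (Day 31), with doses held during sampling. Parent and two major active metabolites were measured by validated LC-MS/MS. Non-compartmental analysis; total active analytes summed. RAUC compares steady-state AUC0–12 with single-dose values. Descriptive statistics by dose.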
# [4] = system: CDK 4; details: in vitro; cited from earlier work
# [5] = system: patients with advanced solid tumors; details: given twice daily on a continuous schedule (every 12 h); mainly Caucasian patients; cited from earlier work
# [6] = Breast cancer treated population, 150 mg (n1 = 10)
# [7] = Breast cancer treated population, 200 mg (n1 = 11)
# [8] = Breast cancer treated population, Total (n1 = 21)
# [9] = Overall population, 150 mg (n = 12)
# [10] = Overall population, 200 mg (n = 13)
# [11] = Overall population, Total (n = 25)
structure (smiles),measurement,setting,value
CCN1CCN(Cc2ccc(Nc3ncc(F)c(-c4cc(F)c5nc(C)n(C(C)C)c5c4)n3)nc2)CC1 [abemaciclib],Confirmed responder,[1]; 150 mg cohort,1
same,Patients achieving PR,[1]; 1 patient in each dose cohort,2 patients
same,Best overall response: Complete response (CR),[1]; [6],0 n (%)
same,Best overall response: Partial response (PR),[1]; [6],1 (10.0) n (%)
same,Best overall response: Progressive disease (PD),[1]; [6],2 (20.0) n (%)
same,Disease control rate (CR+PR+SD),[1]; [6],7 (70.0) n (%)
same,Overall response rate (CR+PR),[1]; [6],1 (10.0) n (%)
same,Best overall response: Complete response (CR),[1]; [7],0 n (%)
same,Best overall response: Partial response (PR),[1]; [7],1 (9.1) n (%)
same,Best overall response: Progressive disease (PD),[1]; [7],1 (9.1) n (%)
same,Disease control rate (CR+PR+SD),[1]; [7],9 (81.8) n (%)
same,Overall response rate (CR+PR),[1]; [7],1 (9.1) n (%)
same,Best overall response: Complete response (CR),[1]; [8],0 n (%)
same,Best overall response: Partial response (PR),[1]; [8],2 (9.5) n (%)
same,Best overall response: Progressive disease (PD),[1]; [8],3 (14.3) n (%)
same,Disease control rate (CR+PR+SD),[1]; [8],16 (76.2) n (%)
same,Overall response rate (CR+PR),[1]; [8],2 (9.5) n (%)
same,Best overall response: Complete response (CR),[1]; [9],0 n (%)
same,Best overall response: Partial response (PR),[1]; [9],1 (8.3) n (%)
same,Best overall response: Progressive disease (PD),[1]; [9],2 (16.7) n (%)
same,Disease control rate (CR+PR+SD),[1]; [9],8 (66.7) n (%)
same,Overall response rate (CR+PR),[1]; [9],1 (8.3) n (%)
same,Best overall response: Complete response (CR),[1]; [10],0 n (%)
same,Best overall response: Partial response (PR),[1]; [10],1 (7.7) n (%)
same,Best overall response: Progressive disease (PD),[1]; [10],2 (15.4) n (%)
same,Disease control rate (CR+PR+SD),[1]; [10],9 (69.2) n (%)
same,Overall response rate (CR+PR),[1]; [10],1 (7.7) n (%)
same,Best overall response: Complete response (CR),[1]; [11],0 n (%)
same,Best overall response: Partial response (PR),[1]; [11],2 (8.0) n (%)
same,Best overall response: Progressive disease (PD),[1]; [11],4 (16.0) n (%)
same,Disease control rate (CR+PR+SD),[1]; [11],17 (68.0) n (%)
same,Overall response rate (CR+PR),[1]; [11],2 (8.0) n (%)
same,Complete response (CR),[1]; all treated patients (n = 25),No complete response was observed; also recorded: no CR was observed
same,Disease control rate (DCR),[1]; all treated patients (n = 25),68%
same,Patients achieving partial response (PR),[1]; all treated patients (n = 25),8%
same,Incidence of embolism,[2],less than 5%
same,CL/F,"[3]; single oral dose 150 mg (C1D1), N 12",22.1 (63) L/h
same,CL/F,"[3]; single oral dose 200 mg (C1D1), N 13",26.4 (74) L/h
same,RAUC (accumulation ratio for AUC0–12),"[3]; steady state (C1D31) 150 mg every 12 h, n = 5",1.57 (106)^b
same,RAUC (accumulation ratio for AUC0–12),"[3]; steady state (C1D31) 200 mg every 12 h, N 10",2.10 (69)
same,half-life,"[3]; oral, 200 mg",~24 h
same,Cmax,"[3]; oral, 200 mg, after multiple doses of 150 or 200 mg",260 to 320 ng/mL
same,Cmax,"[3]; oral, after a single dose",200 ng/mL
same,AUC(0-inf),"[3]; po, 150 mg",6790 ng·h/mL
same,AUC(0-t),"[3]; po, 150 mg",1700 ng·h/mL
same,Vd/F,"[3]; po, 150 mg",767 L
same,half-life,"[3]; po, 150 mg",22.4 h
same,AUC(0-inf),"[3]; po, 200 mg",7580 ng·h/mL
same,AUC(0-t),"[3]; po, 200 mg",1740 ng·h/mL
same,Vd/F,"[3]; po, 200 mg",955 L
same,half-life,"[3]; po, 200 mg",22.8 h
same,Greater potency against CDK 4 than against CDK 6,[4],14 times
same,Maximum tolerated dose (MTD),[5],200 mg
